The text below walks through data of ChEMBL document CHEMBL1130127, “Synthesis, photophysical properties, in vivo photosensitizing efficacy, and human serum albumin binding properties of some novel bacteriochlorins” (J Med Chem, 1997).

Series [1] relates to Mus musculus. In words: The compound was tested in vivo for photosensitizing efficacy in DBA/2 Mice transplanted with SMT/F tumors and the activity is expressed as % response (6-10 days) 3 hours post injection at 5.0 mg/kg concentration. Format: functional. In outline:
(§1)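 Female DBA/2 HA-DD mice, 5-7 weeks old. A 1 mm SMT-F tumor piece from a donor was trocar-implanted subcutaneously in the axilla. At about 5 mm tumor diameter, sensitizer in 1% Tween 80/water was given iv; dose was based on extinction coefficient. At 3 or 24 h after injection, restrained mice had the tumor lit with 135 J/cm2 laser light at the in vivo long-wavelength maximum. Tumor response was followed to day 30; six mice/group.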

Series [2] concerns Mus musculus. In words: The compound was tested in vivo for photosensitizing efficacy in DBA/2 Mice transplanted with SMT/F tumors and the activity is expressed as % response (21-25 days) 3 hours post injection at 1 mg/kg concentration; No response. Format: functional, organism-based. On the set-up: dose 1 mg/kg. In outline:
as §1

In series [3] the test system is Mus musculus. Put plainly: The compound was tested in vivo for photosensitizing efficacy in DBA/2 Mice transplanted with SMT/F tumors and the activity is expressed as % response (11-15 days) 3 hours post injection at 2.5 mg/kg concentration. The class given is functional. An outline of the steps: as §1
The test system of series [4] is Mus musculus. Put plainly: The compound was tested in vivo for photosensitizing efficacy in DBA/2 Mice transplanted with SMT/F tumors and the activity is expressed as % response (16-20 days) 3 hours post injection at 1 mg/kg concentration; No response. Format: functional, organism-based. On the set-up: dose 1 mg/kg. In outline:
as §1

The test system of series [5] is Mus musculus. Put plainly: The compound was tested in vivo for photosensitizing efficacy in DBA/2 Mice transplanted with SMT/F tumors and the activity is expressed as % response (6-10 days) 3 hours post injection at 2.5 mg/kg concentration. The class given is functional. In outline: as §1
In series [6] the test system is Mus musculus. In words: The compound was tested in vivo for photosensitizing efficacy in DBA/2 Mice transplanted with SMT/F tumors and the activity is expressed as % response (11-15 days) 3 hours post injection at 5.0 mg/kg concentration. Format: functional. In outline:
as §1

For series [7], the system named is Mus musculus. In words: The compound was tested in vivo for photosensitizing efficacy in DBA/2 Mice transplanted with SMT/F tumors and the activity is expressed as % response (21-25 days) 3 hours post injection at 2.5 mg/kg concentration. The class given is functional. An outline of the steps:
as §1

For series [8], the system named is Mus musculus. In words: The compound was tested in vivo for photosensitizing efficacy in DBA/2 Mice transplanted with SMT/F tumors and the activity is expressed as % response (1-5 days) 3 hours post injection at 2 1 mg/kg concentration; No response. The class given is functional, organism-based. Also on record: dose 1 mg/kg. As to conditions: at 1 mg/kg. An outline of the steps:
as §1

The subject of series [9] is Mus musculus. In words: The compound was tested in vivo for photosensitizing efficacy in DBA/2 Mice transplanted with SMT/F tumors and the activity is expressed as % response (16-20 days) 3 hours post injection at 2.5 mg/kg concentration. Format: functional. An outline of the steps: as §1
The target of series [10] is T1, Albumin (Homo sapiens, UniProt P02768). Put plainly: Binding affinity against Human serum albumin(Site I). An outline of the steps: (§2)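 Fluorometric titration: HSA and sensitizer fixed at 1 × 10^-6 mol/L. Site probe varied 4 × 10^-7 to 2 × 10^-6 mol/L: DNSA for site I, read at 472 nm; DP for site II, read at 476 nm; excitation 340 nm. Incubated 4 °C, pH 7.0, 4 h, dark. Bound probe taken from standard curves of free probe (water) and HSA-bound probe (2.5 × 10^-5 mol/L HSA).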

Series [11] relates to Mus musculus. In words: The compound was tested in vivo for photosensitizing efficacy in DBA/2 Mice transplanted with SMT/F tumors and the activity is expressed as % response (26-30 days) 3 hours post injection at 5.0 mg/kg concentration; No response. Format: functional, organism-based. Also on record: dose 5 mg/kg. In outline:
as §1

In series [12] the test system is Mus musculus. In words: The compound was tested in vivo for photosensitizing efficacy in DBA/2 Mice transplanted with SMT/F tumors and the activity is expressed as % response (21-25 days) 3 hours post injection at 5.0 mg/kg concentration; No response. Format: functional, organism-based. Also on record: dose 5 mg/kg. In outline: as §1
Series [13] deals with Mus musculus. In words: The compound was tested in vivo for photosensitizing efficacy in DBA/2 Mice transplanted with SMT/F tumors and the activity is expressed as % response (16-20 days) 3 hours post injection at 5.0 mg/kg concentration. Format: functional. In outline: as §1
Series [14] relates to Mus musculus. In words: The compound was tested in vivo for photosensitizing efficacy in DBA/2 Mice transplanted with SMT/F tumors and the activity is expressed as % response (1-5 days) 3 hours post injection at 2.5 mg/kg concentration. Format: functional. An outline of the steps: as §1
Series [15] concerns Mus musculus. In words: The compound was tested in vivo for photosensitizing efficacy in DBA/2 Mice transplanted with SMT/F tumors and the activity is expressed as % response (26-30 days) 3 hours post injection at 1 mg/kg concentration; No response. Format: functional, organism-based. Also on record: dose 1 mg/kg. In outline: as §1
In series [16] the target is T1, Albumin. In words: Binding affinity against Human serum albumin(Site II). In outline:
as §2

The test system of series [17] is Mus musculus. Put plainly: The compound was tested in vivo for photosensitizing efficacy in DBA/2 Mice transplanted with SMT/F tumors and the activity is expressed as % response (26-30 days) 3 hours post injection at 2.5 mg/kg concentration. The class given is functional. An outline of the steps:
as §1

Series [18] deals with Mus musculus. In words: The compound was tested in vivo for photosensitizing efficacy in DBA/2 Mice transplanted with SMT/F tumors and the activity is expressed as % response (1-5 days) 3 hours post injection at 5.0 mg/kg concentration. Format: functional. In outline: as §1
The subject of series [19] is Mus musculus. In words: The compound was tested in vivo for photosensitizing efficacy in DBA/2 Mice transplanted with SMT/F tumors and the activity is expressed as % response (6-10 days) 3 hours post injection at 1 mg/kg concentration; No response. The class given is functional, organism-based. On the set-up: dose 1 mg/kg. In outline: as §1
Series [20] concerns Mus musculus. In words: The compound was tested in vivo for photosensitizing efficacy in DBA/2 Mice transplanted with SMT/F tumors and the activity is expressed as % response (11-15 days) 3 hours post injection at 1 mg/kg concentration; No response. Format: functional, organism-based. On the set-up: dose 1 mg/kg. In outline: as §1

Active and inactive are the calls of the source. No cut-off for these calls is given here.

T1 sequence (P02768 whole entry): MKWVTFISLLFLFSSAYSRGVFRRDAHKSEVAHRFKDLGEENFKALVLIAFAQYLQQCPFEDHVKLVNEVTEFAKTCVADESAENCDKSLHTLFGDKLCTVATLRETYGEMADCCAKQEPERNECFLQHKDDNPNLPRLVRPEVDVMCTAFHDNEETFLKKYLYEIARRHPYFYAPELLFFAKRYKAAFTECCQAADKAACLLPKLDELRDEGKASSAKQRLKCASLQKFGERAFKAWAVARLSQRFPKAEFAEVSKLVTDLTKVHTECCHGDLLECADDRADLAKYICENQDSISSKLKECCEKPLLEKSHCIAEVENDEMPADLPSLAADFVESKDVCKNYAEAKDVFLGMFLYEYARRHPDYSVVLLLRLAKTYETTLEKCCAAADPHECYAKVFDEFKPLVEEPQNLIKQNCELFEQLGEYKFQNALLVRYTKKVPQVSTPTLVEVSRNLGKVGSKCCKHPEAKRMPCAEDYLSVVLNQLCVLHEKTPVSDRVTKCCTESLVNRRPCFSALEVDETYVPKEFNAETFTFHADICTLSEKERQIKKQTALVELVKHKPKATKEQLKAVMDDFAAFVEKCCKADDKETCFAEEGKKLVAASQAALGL

Turning to `CCc1c(C)c2[nH]c1cc1[nH]c(cc3nc4c(c5nc(c2C=O)[C@@H](C)[C@@H]5CCC(=O)OC)CCC4=C3C)C(=O)C1(C)CC` (stereo not given in full), the Response came out at 60% in the series on Mus musculus [1]; 80% in the series with Mus musculus [3]; 100% in the series on Mus musculus [5]; 60% in the series on Mus musculus [6]; 60% with Mus musculus [7]; 60% in the series with Mus musculus [9]. For the same compound, the Response in the series on Mus musculus [13] is recorded as 0%; in the series on Mus musculus [14], 100%; with Mus musculus [17], 20%; with Mus musculus [18], 100%. Also, the Response entry in the series with Mus musculus [2], in the series with Mus musculus [4], in the series on Mus musculus [8], in the series with Mus musculus [11], with Mus musculus [12] and in the series on Mus musculus [15] was “inactive” in each case. Further, the Response entry with Mus musculus [19] and in the series with Mus musculus [20] was “inactive” each time. Also, the Binding constant at Albumin [10] and on Albumin [16] was 500000 l M-1 in each case.
